From PubChem
DAX1 inh-1 = inhibits human nuclear receptor DAX1. 0.99% of 340,000 active. inhibition, % at 6.75 µM. AID 504766. HEK293 Gal4-DAX1 luciferase reporter, luminescence;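 active = inhibition above the mean over all tested compounds plus 3 SD, cut at about 4.2% in these data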;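 note: inhibition shows as a rise in luminescence from relieved DAX1 repression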
DAX1 inh-2 = blocks DAX1 repression of SF-1 activated StAR promoter; HEK293T StAR-luciferase reporter, SF-1/DAX-1 repression relief; inhibition, % at 6.8 µM; 1.1% of 370,000 active;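 active = inhibition above the mean over all tested compounds plus 3 SD, cut at about 3.6% in these data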;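 note: higher inhibition means more luminescence from relief of DAX-1 repression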
SMARCA2 act = SMARCA2 function activation, primary screen; MG213 cells, MMTV-luciferase reporter, dexamethasone, overnight; AID 652017; activation, % at 9.1 µM; 1% of 370,000 active; in the data active = activation above about 7.8%
NR2E3 ag-1 = agonists of human nuclear receptor NR2E3; Q9Y5X4; GST-NR2E3/biotin-RetCOR TR-FRET, 1536-well; inhibition of corepressor binding, % at 4.78 µM; 0.12% of 320,000 active;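 active = percent inhibition above the cutoff of mean plus 3 SD of all tested compounds, set per screening campaign, cut at about 20% in these data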
Target sequence (Q9Y5X4 whole entry, looked up): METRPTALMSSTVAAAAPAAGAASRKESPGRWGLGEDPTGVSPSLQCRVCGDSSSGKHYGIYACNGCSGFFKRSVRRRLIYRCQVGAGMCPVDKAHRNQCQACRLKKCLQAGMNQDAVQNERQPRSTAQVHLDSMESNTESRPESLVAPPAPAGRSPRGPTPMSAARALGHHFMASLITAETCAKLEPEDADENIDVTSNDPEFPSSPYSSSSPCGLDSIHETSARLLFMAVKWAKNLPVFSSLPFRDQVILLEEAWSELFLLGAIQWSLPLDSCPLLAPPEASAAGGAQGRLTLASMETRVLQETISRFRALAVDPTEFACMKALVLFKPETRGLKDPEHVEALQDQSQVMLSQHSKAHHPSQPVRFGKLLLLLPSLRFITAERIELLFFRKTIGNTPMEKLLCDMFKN
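system = GST-tagged NR2E3 plus biotinylated RetCOR corepressor | input = 1.35 nM GST-NR2E3 | also added = 7 nM biotin-RetCOR | schedule = 5 h incubation at 4 °C | measured by = TR-FRET with europium anti-GST and streptavidin-D2, 340 nm excitation | read-out = percent loss of FRET ratio relative to control wells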
GASC-1 inh = inhibitors of human GASC-1 (JMJD2C) demethylase; AID 2099; GST-JMJD2C(1-420) H3K9me3 demethylation, DELFIA europium; inhibition, % at 2.35 µM; 0.069% of 330,000 active; Q9H3R0;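 active = more than half of a compound's replicate wells show inhibition beyond 50%, single wells judged on their own value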;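 note: signal counts dimethyl H3K9 product captured on neutravidin plate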
NR2E3 ag-2 = activates human NR2E3 receptor; Q9Y5X4; CHO-S Gal4-NCOR/VP16-NR2E3 two-hybrid, luciferase; inhibition of corepressor binding, % at 3.98 µM; 0.35% of 360,000 active;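 active = inhibition above the mean of all tested compounds plus 3 SD, cut at about 70% in these data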;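 note: higher means lower luciferase signal from less NR2E3 corepressor binding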
Large screens that a line does not name were inactive. Most compounds without a hit are left out; they make up all but 3.2% or so of the library.

CCC(=O)NC(Cc1ccccc1)c1nc2ccccc2[nH]1 (stereo not given)	DAX1 inh-1 4.2 (no result: NR2E3 ag-1)
Cc1ccc(-c2onc3ccc(Cl)cc23)cc1	none
CC(=O)c1cccc(S(=O)(=O)Nc2cccc(S(=O)(=O)NC3=NCCC3)c2)c1	SMARCA2 act 10.2
Cn1c(=N)n(CC(=O)c2ccc(Br)cc2)c2ccccc21	DAX1 inh-1 4.9
CC(=O)N1CCCc2cc(S(=O)(=O)N3CCCC(C(=O)N4CCN(c5ccccc5)CC4)C3)ccc21 (stereo not given)	none
O=[N+]([O-])c1ccc(/C=C/c2ccc3ccccc3n2)cc1	DAX1 inh-2 3.8
CCCCCN1C(=O)/C(=C/c2c(N3CCc4ccccc4C3)nc3ccccn3c2=O)SC1=S	DAX1 inh-1 6.0
CN1C(C(=O)Nc2cccc(O)c2)=CC(c2ccco2)=NS1(=O)=O	DAX1 inh-1 7.6
Cc1cccc(-c2nnc(SCC(=O)Nc3ccc(-c4nc5ccc(C)cc5s4)cc3)n2Cc2ccco2)c1	none (no result: DAX1 inh-1, NR2E3 ag-1, GASC-1 inh, NR2E3 ag-2)
CC1(CCc2ccccc2)NC(=O)N(CC(=O)Nc2ccccc2)C1=O (stereo not given)	DAX1 inh-1 4.7
O=C(c1cccc(S(=O)(=O)N2CCCC2)c1)N1CCN(S(=O)(=O)c2cccc(Cl)c2)CC1	none (no result: NR2E3 ag-1, GASC-1 inh)
CCC(C)N(C(C)CC)S(=O)(=O)c1ccc2[nH]c(=O)oc2c1 (stereo not given)	none (no result: DAX1 inh-1, NR2E3 ag-1, GASC-1 inh, NR2E3 ag-2)
CCC(=O)NCCc1nc2cc(NC(=O)c3cccs3)ccc2n1C	DAX1 inh-2 3.6
CN(C)C(=O)C[C@H]1CC[C@H]2[C@H](COc3ccc(NC(=O)C4CC4)cc3C(=O)N2C)O1	none (no result: DAX1 inh-1, NR2E3 ag-1, GASC-1 inh, NR2E3 ag-2)
O=S(=O)(CC1NCc2cc(F)ccc21)NC1CCCC1 (stereo not given)	none (no result: DAX1 inh-1, NR2E3 ag-1, GASC-1 inh, NR2E3 ag-2)
Cc1ccn2cc(-c3cccc(NC(=O)c4cccs4)c3)nc2c1	none
Cc1cc(-c2n[nH]c(=S)n2N=Cc2ccc(OCc3ccccc3)cc2)n[nH]1	none (no result: DAX1 inh-1, NR2E3 ag-1, GASC-1 inh, NR2E3 ag-2)
CCc1nnc(N/N=C/c2cc(Br)c(O)cc2O)n1N	GASC-1 inh 58
Nc1c(C(=O)N2CCN(CCc3ccccc3)CC2)cnn1-c1ccccc1	none (no result: DAX1 inh-1, NR2E3 ag-1, GASC-1 inh, NR2E3 ag-2)
COC(=O)[C@]12C[C@H](CC(=O)NCc3ccc(C)o3)C(=O)N(Cc3ccc(Cl)cc3Cl)C1=C[C@H](C1CCCC1)O[C@@H]2C	none (no result: DAX1 inh-1, NR2E3 ag-1, GASC-1 inh, NR2E3 ag-2)
Cc1cc(NC(=O)c2ccc(Cl)cc2)c(C)cc1O	none
COC(=O)[C@]12C=CCN1[C@H](c1ccc(C(F)(F)F)cc1)c1c(c3ccccc3n1S(=O)(=O)c1ccc(C)cc1)C2	none (no result: DAX1 inh-1, NR2E3 ag-1, GASC-1 inh, NR2E3 ag-2)
COc1ccc(-c2c(C)nc3c(-c4ccsc4)cnn3c2N)cc1	DAX1 inh-1 5.2
N#Cc1c(F)cccc1NCCCn1ccnc1	DAX1 inh-1 4.6
Cc1ccc(NC(=O)c2cc(N(C)C)ccc2[P+](=O)O)cc1	DAX1 inh-2 3.7
CCOC(=O)c1cnc(SCCc2ccccc2)nc1N	DAX1 inh-2 4.5
COCCN(C(=O)CCC(=O)Nc1cc(C)on1)C(C(=O)NC(C)(C)C)c1ccccc1Cl (stereo not given)	SMARCA2 act 7.8
Cc1nc2ccccc2c2oc(C(=O)NCC3COc4ccccc4O3)cc12 (stereo not given)	NR2E3 ag-2 79
O=C(NCC(=O)N(CC1CCCO1)C(C(=O)NC1CCCCC1)c1cccnc1)c1cccs1 (stereo not given)	DAX1 inh-1 5.0
Nc1c(Cl)ncnc1N/N=C/c1ccc(O)cc1	none
C=CCNC(=O)c1ccccc1NC(=O)Nc1ccccc1	SMARCA2 act 7.8
COc1ccc([N+](=O)[O-])cc1N(CC(O)CN(C)C)S(=O)(=O)c1ccccc1 (stereo not given)	none
COc1ccc(/C=C/CN2CCN(Cc3cccc(OC)c3)C(CCO)C2)cc1 (stereo not given)	DAX1 inh-1 4.2
COc1ccc(-c2c(C)nc3c(-c4ccccn4)cnn3c2N)cc1	none (no result: NR2E3 ag-1)
O=C1OCC2=C1C(c1ccc(F)cc1)c1cc3c(cc1N2)OCO3 (stereo not given)	DAX1 inh-2 4.2 (no result: NR2E3 ag-1, GASC-1 inh)
COc1cc(C2C(C(=O)c3ccco3)=C(O)C(=O)N2Cc2ccccc2)ccc1O (stereo not given)	none
Cc1ccccc1C(=O)NC1CCN(CC(=O)NCc2cccs2)CC1	DAX1 inh-1 5.2
C#CCN1C(=O)[C@]2(NCCc3c2[nH]c2ccc(OC)cc32)c2cc(F)ccc21	none (no result: DAX1 inh-1, NR2E3 ag-1, GASC-1 inh, NR2E3 ag-2)
N#Cc1c(-c2cccnc2)c2c([nH]c1=S)CCCC2	none
